This is an account of results in ChEMBL document CHEMBL1125354, “Analogs of CCK incorporating conformationally constrained replacements for Asp32” (J Med Chem, 1992).

For orientation: IC50 means the concentration that gives 50% inhibition. Higher therefore signals weaker potency. For orientation: ED50 means the midpoint of the dose-response relation. A lower ED50 goes with greater potency.

The target in test [1] is T1, Cholecystokinin receptor type A (Rattus norvegicus, UniProt P30551).
T1 sequence (P30551 whole entry): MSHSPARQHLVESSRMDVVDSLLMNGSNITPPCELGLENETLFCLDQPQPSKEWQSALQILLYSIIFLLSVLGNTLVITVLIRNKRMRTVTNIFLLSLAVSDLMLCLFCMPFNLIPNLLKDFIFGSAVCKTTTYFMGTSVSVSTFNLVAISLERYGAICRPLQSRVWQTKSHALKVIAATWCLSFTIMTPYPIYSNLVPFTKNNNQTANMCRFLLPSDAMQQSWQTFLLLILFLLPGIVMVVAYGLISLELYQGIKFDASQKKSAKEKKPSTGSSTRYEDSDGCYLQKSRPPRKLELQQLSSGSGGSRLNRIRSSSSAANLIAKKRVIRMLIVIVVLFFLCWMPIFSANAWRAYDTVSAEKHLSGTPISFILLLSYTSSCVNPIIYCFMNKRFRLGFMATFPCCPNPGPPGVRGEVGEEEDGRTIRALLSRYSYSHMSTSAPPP
The experiment in a line: Inhibitory activity against cholecystokinin type A receptor from rat pancreas binding assay. Put shortly:
(§1)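 Solubilized membranes from fresh pancreas of fasted rats (CCK-A). Competition against [3H]propanoyl-CCK-8. Nonspecific binding defined with 1 μM native CCK-8 and subtracted. IC50 is the concentration inhibiting 50% of total specific binding, from log-probit analysis. Actives confirmed in duplicate experiments.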

Test [2] concerns Rattus norvegicus. The experiment in a line: Dose required to inhibit the food intake by 50% in rats at a dose of 320 ug/kg ip. The format is functional. Put shortly:
(§2)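 Male Sprague–Dawley rats (200–250 g), meal-fed. "1-2-1": trained 4–5 days on two 1-h meals 2 h apart; ip dosing 15 min before first meal, n=5–6. "Overnight fasted": n=5–7, ip vehicle or drug, food offered 1 h. Intake as % of saline control over first hour; t-test vs control; ED50 by log-probit.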

Test [3] has as its target T2, Gastrin/cholecystokinin type B receptor (Bos taurus, UniProt P79266).
T2 sequence (P79266 whole entry): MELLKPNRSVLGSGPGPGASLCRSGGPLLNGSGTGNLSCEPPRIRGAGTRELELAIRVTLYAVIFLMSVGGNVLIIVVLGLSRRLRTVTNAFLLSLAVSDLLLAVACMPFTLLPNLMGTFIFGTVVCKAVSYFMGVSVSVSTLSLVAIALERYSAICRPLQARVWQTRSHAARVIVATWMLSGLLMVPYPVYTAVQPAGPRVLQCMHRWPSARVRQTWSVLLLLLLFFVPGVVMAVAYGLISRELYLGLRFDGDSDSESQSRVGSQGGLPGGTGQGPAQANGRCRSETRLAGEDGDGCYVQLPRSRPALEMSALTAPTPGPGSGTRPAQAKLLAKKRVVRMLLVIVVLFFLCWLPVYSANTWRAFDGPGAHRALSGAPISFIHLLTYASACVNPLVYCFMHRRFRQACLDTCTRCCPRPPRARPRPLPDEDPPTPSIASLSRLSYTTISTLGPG
The experiment in a line: Concentration inhibiting [3H]propionyl-CCK-8 binding to cholecystokinin type B receptor of bovine striatum. Format: tissue-based. The method in brief: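 CCK-B binding used solubilized bovine striatal membranes and [3H]propanoyl-CCK-8 displacement. Nonspecific binding was taken with 1 μM native CCK-8 and subtracted. IC50, the concentration giving 50% inhibition of total specific binding, was obtained by log-probit analysis. Actives were confirmed in duplicate experiments.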

Test [4] deals with T1, Cholecystokinin receptor type A. The test can be described thus: Concentration inhibiting [3H]propionyl-CCK-8 binding to cholecystokinin type A receptor of rat pancreatic membranes. The method in brief:
as §1

The test system of test [5] is Rattus norvegicus. The test can be described thus: Suppression of food intake in rats when administered intraperitoneally. The format is functional. Put shortly: as §2
Test [6] deals with Rattus norvegicus. The test can be described thus: Dose required to inhibit the food intake by 50% in rats after intraperitoneal administration. The format is functional. To be noted: ip. Put shortly:
as §2

*1 amine or outer side, *2 acyl side, *3 side chain or, on linkers, in order; H or OH if unused. Where a SMILES comes first, the peptide text is derived from it. Side-chain parts run from the residue outwards. [ ]: non-standard residue; d: D form. The star is where a group is joined. ξ: configuration not given here. Thz(5,5-Me2) = CC1(C)SCN[C@@H]1C(=O)O; NMeF = CN[C@@H](Cc1ccccc1)C(=O)O; NH(2-Me-phenyl) = Cc1ccccc1N*; ξF = NC(Cc1ccccc1)C(=O)O; Boc = CC(C)(C)OC(=O)*; CO = O=C([*:1])[*:2]

For `Cc1ccccc1NC(=O)NCCCC[C@H](NC(=O)[C@H](Cc1c[nH]c2ccccc12)NC(=O)OC(C)(C)C)C(=O)N[C@@H](CC(=O)O)C(=O)N(C)[C@@H](Cc1ccccc1)C(N)=O` (Boc-WK([CO-NH(2-Me-phenyl)])D[NMeF]-NH2), the IC50 in test [1] is 0.05 nM. That is a picomolar value.
In turn, `CSCC[C@H](NC(=O)[C@H](Cc1ccc(OS(=O)(=O)O)cc1)NC(C)=O)C(=O)NCC(=O)N[C@@H](Cc1c[nH]c2ccccc12)C(=O)N[C@@H](CCSC)C(=O)N1CSC(C)(C)[C@H]1C(=O)N[C@@H](Cc1ccccc1)C(N)=O` [listing 1 of 2 here] displayed an ED50 with Rattus norvegicus [2] of 0.0044 mg/kg.
`CSCC[C@H](NC(=O)[C@H](Cc1ccc(OS(=O)(=O)O)cc1)NC(C)=O)C(=O)NCC(=O)N[C@@H](Cc1c[nH]c2ccccc12)C(=O)N[C@@H](CCSC)C(=O)N1CSC(C)(C)[C@@H]1C(=O)N[C@@H](Cc1ccccc1)C(N)=O` [listing 1 of 2 here]: the IC50 in test [3] is 6160 nM; in test [4] it was 314 nM.
For `CSCC[C@H](NC(=O)[C@H](Cc1ccc(OS(=O)(=O)O)cc1)NC(C)=O)C(=O)NCC(=O)N[C@@H](Cc1c[nH]c2ccccc12)C(=O)N[C@@H](CCSC)C(=O)N1CSC(C)(C)[C@H]1C(=O)N[C@@H](Cc1ccccc1)C(N)=O` [listing 2 of 2 here], in that order: 2310 nM and 0.05 nM.
Regarding `CSCC[C@H](NC(=O)[C@H](Cc1ccc(OS(=O)(=O)O)cc1)NC(C)=O)C(=O)NCC(=O)N[C@@H](Cc1c[nH]c2ccccc12)C(=O)N[C@@H](CCSC)C(=O)N1CSC(C)(C)[C@@H]1C(=O)N[C@@H](Cc1ccccc1)C(N)=O` [listing 2 of 2 here], the ED50 in the test on Rattus norvegicus [2] was above 0.32 mg/kg. This molecule showed a Control in the test with Rattus norvegicus [5] of 66%.
Molecule `Cc1ccccc1NC(=O)NCCCC[C@H](NC(=O)[C@H](Cc1c[nH]c2ccccc12)NC(=O)OC(C)(C)C)C(=O)N1CSC(C)(C)[C@H]1C(=O)NC(Cc1ccccc1)C(N)=O` (stereo not given in full) (Boc-WK([CO-NH(2-Me-phenyl)])[Thz(5,5-Me2)][ξF]-NH2) yielded an IC50 in test [1] of 59 nM. In addition, the ED50 in the test with Rattus norvegicus [6] worked out at 0.085 mg/kg.
